Hits are enriched below; roughly 2.3% of the tested compounds scored in any of these assays.
Rpn11 inh: Rpn11 (human) deubiquitinase inhibition | O00487 | human 26S proteasome, Ub4-pepOG fluorescence polarization; 20S core pre-blocked with epoxomicin | inhibition, % at 20 µM | 360,000 tested, 0.59% active | AID 588493;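 active = inhibition at 20 µM, scaled to each plate's controls, above about 33%, limit read from the data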
Target sequence (O00487 whole entry, looked up): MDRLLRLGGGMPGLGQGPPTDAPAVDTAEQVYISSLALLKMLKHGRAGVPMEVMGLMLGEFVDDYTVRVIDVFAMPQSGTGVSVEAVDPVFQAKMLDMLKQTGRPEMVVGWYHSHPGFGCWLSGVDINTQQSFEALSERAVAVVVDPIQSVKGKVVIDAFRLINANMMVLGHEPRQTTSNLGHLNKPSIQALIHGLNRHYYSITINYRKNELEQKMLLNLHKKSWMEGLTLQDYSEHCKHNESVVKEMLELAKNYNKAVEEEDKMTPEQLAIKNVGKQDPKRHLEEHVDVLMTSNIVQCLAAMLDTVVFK
HNF4A DNA FP: change in binding of human HNF4 alpha to DNA; P41235; HNF4a-FITC DNA binding, fluorescence polarization, 1 h; activity change, % at 10 µM; 360,000 tested, 0.3% active; in the data active = activity change above about 30%, passing the limit was not always enough
Myeloid diff MLP: compounds promoting myeloid differentiation; ER-HoxA9 myeloid progenitors, lysozyme-GFP differentiation, flow cytometry; calls only at 10 µM; 360,000 tested, 1% active; AID 624256;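 active = normalized GFP-positive differentiation at or above the plate's own cutoff, the solvent-only control mean plus 3 SD; inconclusive = no clear call, values can overlap the other calls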;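 also: cells exposed to compound for four days before flow analysis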
CSN inh: blocks human CSN-mediated cullin deneddylation; inhibition, % at 12.5 µM; AID 651999; Purified CSN, SCF-Nedd8-OG deneddylation, fluorescence polarization; Q92905; 360,000 tested, 0.38% active;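 active = pattern-corrected inhibition above about 35%, with an unprinted fluorescence ratio check between 0.5 and 1.5, limit read from the data, passing the limit was not always enough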;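 also: 0% = enzyme with substrate and 100% = substrate without enzyme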
Target sequence (Q92905 whole entry, looked up, one chain of several): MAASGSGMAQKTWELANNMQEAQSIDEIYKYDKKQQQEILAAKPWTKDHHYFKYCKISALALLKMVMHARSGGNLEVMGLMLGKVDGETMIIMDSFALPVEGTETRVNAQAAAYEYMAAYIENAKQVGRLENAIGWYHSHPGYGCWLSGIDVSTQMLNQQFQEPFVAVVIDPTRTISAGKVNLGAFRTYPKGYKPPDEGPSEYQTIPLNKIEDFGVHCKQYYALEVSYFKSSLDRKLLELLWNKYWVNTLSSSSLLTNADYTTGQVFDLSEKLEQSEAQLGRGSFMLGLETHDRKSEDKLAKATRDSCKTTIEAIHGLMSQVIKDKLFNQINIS
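test system = HEK293T-derived human Csn5 enzyme | amount = 0.24 nM Csn5 enzyme, final concentration | medium = Tris/NaCl/DTT buffer, pH 7.5 | schedule = 90 min reaction at room temperature | signal = FP | evaluation = inhibition of Csn5 cleavage, % | compound dosing = single dose of 12.5 µM compound with 0.25% DMSO | probe or stimulus = 10 nM SCFSkp2-Nedd8OG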
TPT1 inhibitor: inhibitors of Candida albicans tRNA 2'-phosphotransferase TPT1 | recombinant caTPT1, FP RNA substrate dephosphorylation | inhibition, % at 5 µM | 300,000 tested, 0.81% active | AID 1962;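 active = inhibition above the mean of all tested compounds plus 3 SD, set per screening campaign, cut at about 24% in these data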;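 also: plate controls were DMSO alone for no effect and ferristatin control at 100 nM for full effect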
CSN5 deneddyl: Csn5 (human) deneddylation inhibition, single-concentration validation | shares compounds with CSN inh | Csn5 deneddylation of SCF-Nedd8OG, fluorescence polarization, 90 min | inhibition, % at 16.6 µM | 540 tested, 62% active; in the data active = inhibition above about 50%;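 also: 0% = DMSO with enzyme and 100% = no enzyme wells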
MMP2 cntr CSN: counter-screen for CSN deneddylation inhibitors: human MMP-2 inhibition; shares compounds with CSN inh; recombinant MMP-2, FRET substrate fluorescence, 60 min; inhibition, % at 16.6 µM; 540 tested, 33% active;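 active = corrected plate-normalized z-score of 5 or more, or -5 or less, or inhibition of 15% or more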;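 also: plate controls were DMSO wells with enzyme for no effect and buffer wells lacking MMP-2 for full effect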
Thrombin counter: counter-screen for CSN deneddylation inhibitors: bovine thrombin inhibition. shares compounds with CSN inh. bovine thrombin cleavage of Ub4-pepOG, fluorescence polarization. inhibition, % at 16.6 µM. 540 tested, 49% active. AID 720656;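 active = inhibition at or above a set limit, with a fluorescence interference ratio between 0.5 and a set maximum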
HNF4A confirm: change in binding of human HNF4 alpha to DNA, retest. activity change, % at 12.5 µM. AID 1224897. HNF4A-FITC DNA binding, fluorescence polarization, 1 h. shares compounds with HNF4A DNA FP. 210 tested, 99% active; call rule not given here
* hit, by the source's call; i = inactive; ? = inconclusive; · = no result given; + = active, no number.

SMILES	Rpn11 inh	HNF4A DNA FP	Myeloid diff MLP	CSN inh	TPT1 inhibitor	CSN5 deneddyl	MMP2 cntr CSN	Thrombin counter	others
COc1ccc(-c2csc(NC(=O)CSc3nc(C)nc4sc(C(=O)O)c(C)c34)n2)cc1	-19	-1	i	51*	-4	-8	13	5
O=C(NCC(=O)N(Cc1ccccc1)C(C(=O)NC1CCCCC1)c1ccco1)c1ccco1 (stereo not drawn)	1	1	i	1	3	·	·	·
Cc1cc(/C=C2/NC(=S)NC2=O)c(C)n1-c1cccnc1	·	49*	i	23	22	·	·	·	HNF4A confirm=98*
Cc1ccc(-c2cc(C(=O)N/N=C/c3ccc([N+](=O)[O-])o3)c3ccccc3n2)o1	-9	-13	?	39*	·	107*	11	-6
CN(C)CCCN(C(=O)c1ccc(S(=O)(=O)N2CCc3ccccc3C2)cc1)c1nc2ccc(F)cc2s1	24	57*	i	99*	-4	-33	-1	-14
O=[N+]([O-])c1cc2oc3c(c2c(C=NCc2ccccc2)c1O)CCCC3	·	33	i	74*	1	82*	0	18*
O=C(/C=C/c1ccco1)Nc1scc(-c2ccccc2)c1C(=O)O	34	-36	i	38*	0	25	9	6
CCCCn1c(NC(=O)c2ccccc2)c(C#N)c2nc3ccccc3nc21	·	85*	+	69*	·	49	4	-11
O=C1C(=C(I)I)c2ccccc2-c2ccccc21	31	0	?	52*	·	63*	10	-36
CCCCCCCCN1C(=O)[C@H](CC(=O)NCc2cccs2)C[C@@]2(C(=O)OC)CC(C)(C)CC=C12	·	3	i	0	·	·	·	·
Brc1ccc(-c2nn3c(-c4ccco4)nnc3s2)o1	-9	-21	i	41*	0	95*	14	0
CCCCCCCCCCCCC/C=C/[C@@H](O)[C@@H](N)CO	25	29	i	41*	-4	3	5	-3
CC(C)CN(C(=O)CN(C)C(=O)c1ccco1)c1c(N)n(CC(C)C)c(=O)[nH]c1=O	-6	2	i	-2	0	·	·	·
CN(C)c1ccc(/C=C/C(=O)c2ccc(O)cc2)cc1	·	159	i	38	·	·	·	·
O=C(CCl)Nc1nc(-c2ccco2)c(-c2ccco2)s1	15	2	i	43*	9	79*	5	-1
CC(=O)c1cccc(-c2ccnc3c2CC(C(=O)Nc2cccc(Oc4ccccc4)c2)O3)c1 (stereo not drawn)	6	-1	i	3	·	·	·	·
Cc1ccc(Cl)cc1-c1cc(C(=O)NCc2cc(C(F)(F)F)cc(C(F)(F)F)c2)[nH]n1	4	-1	i	1	·	·	·	·
Cc1cc(C(=O)CN2C(=O)C(=O)N(C3CCCC3)C2=O)c(C)n1CCc1ccc(F)cc1	10	-1	i	-3	·	·	·	·
O=S(=O)(c1ccc(NC(=S)NN=Cc2ccccc2O)cc1)N1CCCCC1	31	5	·	-1	·	·	·	·
O=C(c1ccc([N+](=O)[O-])s1)N1CCc2ccccc2C1	1	0	i	-8	0	·	·	·
C#CCNC(=O)c1cc(-c2ccccc2)sc1N	·	67*	i	22	·	·	·	·	HNF4A confirm=80*
O=C1C=C(NCc2ccccc2)c2ccccc2C1=O	21	0	+	72*	·	77*	9	-24
O=C(COc1ccccc1C(=O)NCc1ccccn1)Nc1ccc(Br)cc1	1	4	i	5	-1	·	·	·
COc1ccc(/C=N/NC(=O)c2nnn(-c3nonc3N)c2-c2cccc(OC)c2)cc1	2	-3	i	-1	2	·	·	·
C[N+]1(CC(O)COCC2COc3ccccc3O2)CCOCC1 (stereo not drawn)	4	-3	i	-4	1	·	·	·
SMILES	Rpn11 inh	HNF4A DNA FP	Myeloid diff MLP	CSN inh	TPT1 inhibitor	CSN5 deneddyl	MMP2 cntr CSN	Thrombin counter	others
CC(=O)c1cccc(NC(=O)/C=C/c2ccc([N+](=O)[O-])s2)c1	20	7	·	35*	·	97*	6	4
CCC1(C)NC(=O)N(CC(=O)Nc2sc3c(c2C(=O)OC)CCCCC3)C1=O (stereo not drawn)	1	2	i	2	1	·	·	·
COc1cc2c(oc(=O)c3cc(C)cc(OC)c32)c2c(C3OC(C)C(O)C(C)(O)C3O)ccc(O)c12 (stereo not drawn)	7	-11	·	35*	·	107*	6	0
Nc1c(/C=C2/C=CC(=O)C(O)=C2)c(=O)nc2sc(CC(=O)N3CCCC3)nn12	30	-2	i	39*	5	25	36*	37*
O=C(Nc1ccc2oc(-c3ccccc3F)nc2c1)c1ccc([N+](=O)[O-])o1	·	3	i	40*	·	103*	16*	2
C[C@H]1[C@@H](Cc2cc(Cl)cc(Cl)c2)N(c2ccccc2)c2ccccc2CN1Cc1ccccc1	·	3	i	1	·	·	·	·
COc1cccc(-c2cc3nc4c(c(N5CCC6(CC5)OCCO6)n3n2)CCC4)c1	8	1	i	3	0	·	·	·
FC(F)(F)c1nnc2ccc(N3CCCC3)nn12	-1	0	i	-8	1	·	·	·
Cn1cnnc1SCC(=O)c1cc2ccccc2o1	2	5	i	4	4	·	·	·
COC(=O)C1CC(=O)c2sccc2C1 (stereo not drawn)	2	0	i	0	-2	·	·	·
CC1=C(C(=O)OC(C)C)C(c2ccc(Cl)cc2)n2c(sc(=Cc3ccc(OCC(=O)O)cc3)c2=O)=N1 (stereo not drawn)	·	-15	i	84*	·	21	10	26*
CC(C)OC(=O)CC12CN3CN(C1)CC(CC(=O)OC(C)C)(C3)C2=O	-1	2	i	-1	0	·	·	·
Oc1ccc(C2=Nn3c(nnc3-c3ccco3)SC2)cc1O	-4	-3	i	38*	-4	·	31*	14
O=C(O)c1cccc(N2C(=O)/C(=C/c3ccc(SCc4ccc(Cl)cc4)o3)SC2=S)c1	·	99	i	46*	·	·	-3	49*
CSCCC(C(=O)Nc1c(C)cccc1C)N1CCN(c2ccc(C(F)(F)F)cn2)CC1 (stereo not drawn)	-1	2	i	-2	·	·	·	·
Cc1ccc(NC(=O)c2ccc(NCC3CCCO3)c([N+](=O)[O-])c2)cc1Cl (stereo not drawn)	·	37*	i	41*	7	·	·	·	HNF4A confirm=54*
COc1ccc(C(=O)/C=C/c2ccc(OC)c(CN3CCOCC3)c2)cc1	-1	2	?	6	1	·	·	·

High-throughput results (PubChem)
